Test [1] in a line: Antioxidant activity assessed as trolox equivalents ratio of AAPH-induced peroxyl radical scavenging activity at 0.001 mM by ORAC assay. It counts as functional. In short, it runs like this: (§1)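 Peroxyl scavenging in 75 mM potassium phosphate, pH 7.4. Compound in 10% DMSO (final) was mixed with 112 nM fluorescein, and 36 mM AAPH (final) was added. Fluorescence (ex 485/em 530 nm) was read every 5 min for 3 h. AUC was converted to Trolox equivalents against a Trolox curve (0–20 µM, duplicates). DMSO blank was subtracted. Mean of triplicates.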

Test [2] can be described thus: Antioxidant activity assessed as AAPH-induced peroxyl radical scavenging activity at 1 mM by ORAC assay. It counts as functional.
Test [3] can be described thus: Antioxidant activity assessed as trolox equivalents ratio of ferric ion reducing activity using fe3+-TPTZ at 0.1 mM by FRAP assay. It counts as functional. The method in brief:
(§2)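 Compound in 10% DMSO (final) was mixed with FRAP reagent (300 mM acetate buffer pH 3.6, 10 mM TPTZ in 40 mM HCl, 20 mM FeCl3, 10:1:1). Reading at 37 °C, 595 nm, after a 3 min lag, then every 6 min to 33 min. Value at 33 min expressed as percent of the 0.1 mM Trolox standard. DMSO/reagent blank subtracted. Triplicates.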

In test [4] the test system is Brain. Nature of the test: Antioxidant activity against toxin solution-induced lipid peroxidation in Sprague-Dawley rat brain homogenates assessed as free MDA levels per mg of tissue at 0.1 by TBARS assay. It counts as functional, tissue-based. The method in brief: (§3)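 Adult Sprague Dawley rat brains (200–250 g) homogenised 10% (w/v) in PBS, pH 7.4. Peroxidation induced with toxin solution (0.5 mM H2O2, 0.488 mM FeCl3, 0.14 mM ascorbic acid, 2:1:1). Compounds given in 10% DMSO final, with a 10% DMSO blank. BHT, TCA and TBA added, then 60 °C incubation, ice cooling and butanol extraction. A530 read; nmol MDA equivalents/mg tissue from a TMP curve.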

A short description of test [5]: Antioxidant activity assessed as ferric ion reducing activity using fe3+-TPTZ at 1 mM by FRAP assay. It counts as functional.
Test [6] is described as follows: Antioxidant activity assessed as trolox equivalents ratio of AAPH-induced peroxyl radical scavenging activity at 0.1 mM by ORAC assay. Type of test: functional. The method in brief: as §1
A short description of test [7]: Antioxidant activity assessed as trolox equivalents ratio of ferric ion reducing activity using fe3+-TPTZ at 0.01 mM by FRAP assay. Type of test: functional. In short, it runs like this: as §2
A short description of test [8]: Antioxidant activity assessed as trolox equivalents ratio of AAPH-induced peroxyl radical scavenging activity at 0.01 mM by ORAC assay. It counts as functional. In short, it runs like this:
as §1

In test [9] the test system is Brain. Nature of the test: Antioxidant activity against toxin solution-induced lipid peroxidation in Sprague-Dawley rat brain homogenates assessed as free MDA levels per mg of tissue at 0.001 by TBARS assay. Type of test: functional, tissue-based.
Test [10] in a line: Antioxidant activity assessed as trolox equivalents ratio of ferric ion reducing activity using fe3+-TPTZ at 0.001 mM by FRAP assay. Type of test: functional. In short, it runs like this: as §2
The test system of test [11] is Brain. In words: Antioxidant activity against toxin solution-induced lipid peroxidation in Sprague-Dawley rat brain homogenates assessed as free MDA levels per mg of tissue at 1 by TBARS assay. It counts as functional, tissue-based. In short, it runs like this:
as §3

In test [12] the test system is Brain. In words: Antioxidant activity against toxin solution-induced lipid peroxidation in Sprague-Dawley rat brain homogenates assessed as free MDA levels per mg of tissue at 0.01 by TBARS assay. It counts as functional, tissue-based. In short, it runs like this: as §3

We go through ten molecules from ChEMBL document CHEMBL1932942, “Antioxidant properties of 4-quinolones and structurally related flavones” (Bioorg Med Chem, 2012).

Structures are written as SMILES. The source made the active and inactive calls. The rule behind the calls is not given here.

`Oc1cc(-c2ccccc2)nc2c(O)cccc12`: the Ratio in test [1] stood at 9.18; in [3], 97.7; in [6], 65.4; in [7], 25.5; in test [8], 26.1; in test [10] it was 3.56. Further, the result (in [2]; in test [5]; with Brain [9]) was inactive. The Activity was 0.49 nmol in the test with Brain [4], 0.27 nmol in the test on Brain [11] and 0.58 nmol with Brain [12].
With `Oc1cc(-c2ccccc2)nc2ccccc12`, the result (in test [2]; in test [5]; in the test with Brain [9]) was inactive. For the same molecule, the Ratio in test [3] was found to be 4.79; in test [6], 1.91; in test [7] it was 1.06; in test [10] it was 0.53. Besides, the Activity is 0.87 nmol with Brain [4], 0.87 nmol in the test on Brain [11] and 0.91 nmol in the test on Brain [12].
With `c1ccc2ncccc2c1`, the Ratio is 1.4 in test [1], 0.98 in test [3], 2.42 in test [7] and 1.97 in [10]. For the same molecule, the result (in test [2]; in test [5]; with Brain [9]) was inactive. Further, the Activity in the test with Brain [4] came out at 0.77 nmol; in the test on Brain [11], 0.73 nmol; in the test with Brain [12], 0.8 nmol.
Consider `Oc1ccc2nc(-c3ccccc3)cc(O)c2c1`, for which the Ratio was found to be 12.3 in [1]; 58.9 in test [3]; 58.3 in test [6]; 9.53 in test [7]; 29 in test [8]; 2.14 in test [10]. The outcome (in test [2]; in [5]; in the test with Brain [9]) was inactive. Further, the Activity in the test with Brain [4] stood at 0.31 nmol; in the test on Brain [11], 0.05 nmol; in the test on Brain [12], 0.48 nmol.
In the case of `O=c1cc(-c2ccccc2)oc2ccc(O)cc12`, the Ratio in test [1] came to 21.4; in test [6] it was 59; in [7], 2.47; in test [8] it was 37.1; in test [10] it was 1.84. The result (in test [2]; in [5]; in the test with Brain [9]) was inactive. The Activity with Brain [4] is 0.79 nmol; in the test with Brain [11], 0.63 nmol; with Brain [12], 0.82 nmol.
For the molecule `Oc1cccc2cccnc12`, the Ratio amounted to 10.2 in test [1]; 15.4 in test [3]; 55.4 in test [6]; 3.68 in test [7]; 30.5 in test [8]; 2.65 in test [10]. The result (in [2]; in [5]; in the test on Brain [9]) was inactive. Besides, the Activity with Brain [4] came to 0.83 nmol; with Brain [11], 0.07 nmol; in the test with Brain [12] it was 0.93 nmol.
As for `O=c1cc(-c2ccccc2)oc2ccccc12`, the Ratio in test [2] worked out at 2.4; in test [5], 2.72; in test [7], 3.73; in test [8], 1.51; in [10], 0.2. Moreover, the result (in test [3]; in test [6]; in the test on Brain [9]) was inactive. Moreover, the results for the Activity in the test with Brain [4], in the test with Brain [11] and in the test on Brain [12] were 0.87 nmol, 0.83 nmol and 0.78 nmol, respectively.
Take `O=c1cc(-c2ccccc2)oc2cc(O)ccc12`: the outcome (in test [2]; in test [5]; with Brain [9]) was inactive. The Ratio came out at 15.1 in test [3], 2.52 in [7] and 2.04 in test [10]. For the same molecule, the Activity was determined as 0.48 nmol in the test on Brain [4], 0.91 nmol with Brain [11] and 0.42 nmol in the test on Brain [12].
With `Oc1ccc2c(O)cc(-c3ccccc3)nc2c1`, the Ratio was 15.3 in test [1]; 1.41 in test [3]; 57.5 in [6]; -1.26 in test [7]; 26.4 in [8]; -3.48 in [10]. Further, the result (in test [2]; in [5]; in the test with Brain [9]) was inactive. The figures for the Activity with Brain [4], with Brain [11] and with Brain [12] were 0.71 nmol, 0.72 nmol and 0.69 nmol, respectively.
Take `Oc1ccnc2ccccc12`: the Ratio in test [1] was determined as 1.5; in [3] it was 0.23; in [7], 1.69; in test [10], 2.82. For the same molecule, the result (in test [2]; in test [5]; with Brain [9]) was inactive. In addition, the Activity in the test on Brain [4] is 0.92 nmol; in the test on Brain [11], 0.77 nmol; with Brain [12], 0.93 nmol.
